Experimental data as given in ChEMBL document CHEMBL4400550, “Designing Dual Inhibitors of Anaplastic Lymphoma Kinase (ALK) and Bromodomain-4 (BRD4) by Tuning Kinase Selectivity” (J Med Chem, 2019).
≈ marks a conversion by molar mass, not a printed value. Calls of active or inactive are those of the source. The calls are words filed in the database; no cut-off is given here.

Assays:
[1] = target: T1, Bromodomain-containing protein 4 (Homo sapiens, UniProt O60885)
[2] = target: T2, ALK tyrosine kinase receptor (Homo sapiens, UniProt Q9UM73, F1174L); experiment: Displacement of kinase tracer 236 from human N-terminal GST-tagged ALK F1174L mutant (1058 to 1620 residues) after 60 mins by LanthaScreen Eu--kinase binding assay
Outline: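 LanthaScreen Eu binding assay. Mix 5 nM ALK F1174L, 30 nM Kinase Tracer 236 and 2 nM Eu-anti-GST antibody in 50 mM HEPES pH 7.5, 10 mM MgCl2, 1 mM EGTA, 0.01% Brij-35, 1 mM DTT. Compound runs 0.5 nM–100 μM in 1% DMSO. Incubate 60 min at room temperature. Read the 665 nm acceptor/donor emission ratio; fit log(inhibitor) vs ratio with a variable-slope equation.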

[3] = target: T1, Bromodomain-containing protein 4; experiment: Binding affinity to BRD4 (unknown origin) by isothermal calorimetry
[4] = target: T3, Serine/threonine-protein kinase PLK1 (Homo sapiens, UniProt P53350); experiment: Inhibition of PLK1 (unknown origin) using Ser/Thr 16 as substrate after 60 mins by Z-LYTE activity assay
[5] = target: T3, Serine/threonine-protein kinase PLK1; experiment: Inhibition of PLK1 (unknown origin) at 10 nM using Ser/Thr 16 as substrate after 60 mins by Z-LYTE activity assay
Outline: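 PLK-1 Z'-LYTE activity assay run externally through the SelectScreen kinase profiling service. Percentage inhibition is measured at 10 nM compound.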

[6] = target: T4, ALK tyrosine kinase receptor (Homo sapiens, UniProt Q9UM73); experiment: Inhibition of full-length C-terminal NanoLuc-tagged ALK (unknown origin) expressed in human HEK293 cells after 2 hrs by NanoBRET target engagement assay; assay type: cell-based
Target sequence in this assay (Q9UM73 whole entry): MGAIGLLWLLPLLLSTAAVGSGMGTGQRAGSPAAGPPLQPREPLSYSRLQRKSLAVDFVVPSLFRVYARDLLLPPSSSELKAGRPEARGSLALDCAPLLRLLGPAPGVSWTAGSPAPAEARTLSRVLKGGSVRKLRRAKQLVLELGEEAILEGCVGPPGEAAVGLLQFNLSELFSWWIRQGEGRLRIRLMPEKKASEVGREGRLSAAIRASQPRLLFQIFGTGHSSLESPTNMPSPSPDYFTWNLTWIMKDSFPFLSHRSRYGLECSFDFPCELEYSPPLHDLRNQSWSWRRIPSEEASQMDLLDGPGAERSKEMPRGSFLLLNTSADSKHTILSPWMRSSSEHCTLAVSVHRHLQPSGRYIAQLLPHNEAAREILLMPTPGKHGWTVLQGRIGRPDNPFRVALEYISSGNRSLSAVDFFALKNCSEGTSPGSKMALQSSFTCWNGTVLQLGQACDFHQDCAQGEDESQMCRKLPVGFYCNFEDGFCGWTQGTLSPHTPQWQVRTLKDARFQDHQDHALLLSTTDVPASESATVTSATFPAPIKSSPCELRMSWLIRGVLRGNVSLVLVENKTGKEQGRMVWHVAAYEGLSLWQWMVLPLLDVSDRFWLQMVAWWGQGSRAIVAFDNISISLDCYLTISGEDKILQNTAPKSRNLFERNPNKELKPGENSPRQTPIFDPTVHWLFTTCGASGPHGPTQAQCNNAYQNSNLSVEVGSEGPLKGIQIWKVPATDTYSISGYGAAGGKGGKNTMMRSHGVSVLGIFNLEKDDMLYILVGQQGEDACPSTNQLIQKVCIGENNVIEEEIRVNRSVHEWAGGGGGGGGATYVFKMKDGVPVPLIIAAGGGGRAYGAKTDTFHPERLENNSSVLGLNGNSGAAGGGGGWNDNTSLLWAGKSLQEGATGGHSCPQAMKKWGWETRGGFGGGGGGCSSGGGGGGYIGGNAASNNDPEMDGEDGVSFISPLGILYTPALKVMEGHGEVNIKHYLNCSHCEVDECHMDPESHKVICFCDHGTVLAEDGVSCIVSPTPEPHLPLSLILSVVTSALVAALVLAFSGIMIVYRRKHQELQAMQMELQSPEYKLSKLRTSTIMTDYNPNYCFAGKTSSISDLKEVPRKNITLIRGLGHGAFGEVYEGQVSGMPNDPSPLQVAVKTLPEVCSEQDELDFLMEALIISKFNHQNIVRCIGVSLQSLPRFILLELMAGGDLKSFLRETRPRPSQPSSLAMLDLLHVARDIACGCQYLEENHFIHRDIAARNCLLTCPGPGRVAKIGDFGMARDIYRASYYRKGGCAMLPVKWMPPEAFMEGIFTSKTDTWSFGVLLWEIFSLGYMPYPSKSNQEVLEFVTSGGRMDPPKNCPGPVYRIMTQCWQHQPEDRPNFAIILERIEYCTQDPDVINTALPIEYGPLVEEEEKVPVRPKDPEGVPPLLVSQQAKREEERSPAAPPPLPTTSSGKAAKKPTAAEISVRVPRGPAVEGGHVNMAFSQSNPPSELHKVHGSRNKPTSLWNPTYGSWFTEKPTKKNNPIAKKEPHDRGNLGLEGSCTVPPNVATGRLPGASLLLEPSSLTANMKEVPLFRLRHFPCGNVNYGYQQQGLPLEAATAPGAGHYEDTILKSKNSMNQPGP

[7] = target: T1, Bromodomain-containing protein 4; experiment: Inhibition of full-length C-terminal NanoLuc-tagged BRD4 BD1 (unknown origin) expressed in human HEK293 cells after 2 hrs by NanoBRET target engagement assay; assay type: cell-based
Homo sapiens [8] = organism: Homo sapiens; experiment: Selectivity ratio of IC50 for PLK1 (unknown origin) to IC50 for human N-terminal GST-tagged ALK F1174L mutant (1058 to 1620 residues)
[9] = target: T2, ALK tyrosine kinase receptor; experiment: Inhibition of ALK F1174L mutant auto-phosphorylation in human Kelly cells after 3 hrs by MSD assay; assay type: cell-based
[10] = target: T4, ALK tyrosine kinase receptor; experiment: Binding affinity to wild type human ALK (1088 to 1409 residues) expressed in mammalian expression system by kinome scan-based assay
Target sequence in this assay (Q9UM73 whole entry): as above

Homo sapiens [11] = organism: Homo sapiens; experiment: Selectivity ratio of IC50 for PLK1 in human HeLa cells to IC50 for human N-terminal GST-tagged ALK F1174L mutant (1058 to 1620 residues); assay type: cell-based
[12] = target: T3, Serine/threonine-protein kinase PLK1; experiment: Binding affinity to human PLK1 (33 to 325 residues) expressed in mammalian expression system assessed as unbound protein level at 1 uM by kinome scan-based assay
Outline: (§1)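 Single-point KINOMEscan (scanEDGE) competition binding at 1 μM compound. Read-out is %Ctrl, with DMSO set as 100%Ctrl; lower values mean stronger binding.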

[13] = target: T5, Serine/threonine-protein kinase PLK3 (Homo sapiens, UniProt Q9H4B4); experiment: Binding affinity to human PLK3 (42 to 334 residues) expressed in mammalian expression system assessed as unbound protein level at 1 uM by kinome scan-based assay
Outline: as §1
Target sequence in this assay (Q9H4B4 whole entry, looked up, the tested form may be a part): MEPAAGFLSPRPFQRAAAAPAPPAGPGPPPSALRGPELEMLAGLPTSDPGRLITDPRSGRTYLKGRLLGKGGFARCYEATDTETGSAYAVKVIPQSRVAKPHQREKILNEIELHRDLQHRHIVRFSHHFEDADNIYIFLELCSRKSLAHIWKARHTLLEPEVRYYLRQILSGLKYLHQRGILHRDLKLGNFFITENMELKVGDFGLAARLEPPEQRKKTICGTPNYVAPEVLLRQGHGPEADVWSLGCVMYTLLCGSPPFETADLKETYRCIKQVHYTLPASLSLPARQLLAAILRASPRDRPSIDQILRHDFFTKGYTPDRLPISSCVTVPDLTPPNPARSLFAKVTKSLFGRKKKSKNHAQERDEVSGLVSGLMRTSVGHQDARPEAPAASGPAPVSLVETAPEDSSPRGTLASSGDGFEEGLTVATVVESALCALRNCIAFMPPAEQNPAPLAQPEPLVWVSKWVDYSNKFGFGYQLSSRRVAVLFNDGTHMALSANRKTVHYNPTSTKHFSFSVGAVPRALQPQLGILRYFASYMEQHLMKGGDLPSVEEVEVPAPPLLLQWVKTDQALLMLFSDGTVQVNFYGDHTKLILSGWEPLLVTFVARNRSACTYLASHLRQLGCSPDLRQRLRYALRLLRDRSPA

Insulin receptor [14] = target: T6, Insulin receptor (Homo sapiens, UniProt P06213); experiment: Binding affinity to human INSR (997 to 1318 residues) expressed in mammalian expression system assessed as unbound protein level at 1 uM by kinome scan-based assay
Outline: as §1

[15] = target: T5, Serine/threonine-protein kinase PLK3; experiment: Binding affinity to human PLK3 (42 to 334 residues) expressed in mammalian expression system by kinome scan-based assay
Target sequence in this assay (Q9H4B4 whole entry, the tested form may be a part): as the sequence (Q9H4B4 whole entry, looked up, the tested form may be a part) above

[16] = Lipophilicity, log D of the compound at pH 7.4; assay type: physicochemical; details: buffer
[17] = Partition coefficient, log P of the compound; assay type: physicochemical; details: octanol/water
[18] = Permeability of the compound at pH 7.4 by PAMPA; assay type: ADME; details: read-out: permeability
[19] = target: T3, Serine/threonine-protein kinase PLK1; experiment: Binding affinity to human PLK1 (33 to 325 residues) expressed in mammalian expression system by kinome scan-based assay
[20] = target: T2, ALK tyrosine kinase receptor; experiment: Binding affinity to human ALK F1174L mutant (1088 to 1409 residues) expressed in mammalian expression system by kinome scan-based assay
Insulin receptor [21] = target: T6, Insulin receptor; experiment: Binding affinity to human INSR (997 to 1318 residues) expressed in mammalian expression system by kinome scan-based assay
HeLa = experiment: Induction of cell cycle arrest in human HeLa cells at 4 to 10 uM after 24 hrs by propidium iodide-staining based flow cytometry; assay type: functional
[22] = target: T4, ALK tyrosine kinase receptor; experiment: Binding affinity to wild type human ALK (1088 to 1409 residues) expressed in mammalian expression system assessed as unbound protein level at 1 uM by kinome scan-based assay
Outline: as §1
Target sequence in this assay (Q9UM73 19-1620 limits assumed): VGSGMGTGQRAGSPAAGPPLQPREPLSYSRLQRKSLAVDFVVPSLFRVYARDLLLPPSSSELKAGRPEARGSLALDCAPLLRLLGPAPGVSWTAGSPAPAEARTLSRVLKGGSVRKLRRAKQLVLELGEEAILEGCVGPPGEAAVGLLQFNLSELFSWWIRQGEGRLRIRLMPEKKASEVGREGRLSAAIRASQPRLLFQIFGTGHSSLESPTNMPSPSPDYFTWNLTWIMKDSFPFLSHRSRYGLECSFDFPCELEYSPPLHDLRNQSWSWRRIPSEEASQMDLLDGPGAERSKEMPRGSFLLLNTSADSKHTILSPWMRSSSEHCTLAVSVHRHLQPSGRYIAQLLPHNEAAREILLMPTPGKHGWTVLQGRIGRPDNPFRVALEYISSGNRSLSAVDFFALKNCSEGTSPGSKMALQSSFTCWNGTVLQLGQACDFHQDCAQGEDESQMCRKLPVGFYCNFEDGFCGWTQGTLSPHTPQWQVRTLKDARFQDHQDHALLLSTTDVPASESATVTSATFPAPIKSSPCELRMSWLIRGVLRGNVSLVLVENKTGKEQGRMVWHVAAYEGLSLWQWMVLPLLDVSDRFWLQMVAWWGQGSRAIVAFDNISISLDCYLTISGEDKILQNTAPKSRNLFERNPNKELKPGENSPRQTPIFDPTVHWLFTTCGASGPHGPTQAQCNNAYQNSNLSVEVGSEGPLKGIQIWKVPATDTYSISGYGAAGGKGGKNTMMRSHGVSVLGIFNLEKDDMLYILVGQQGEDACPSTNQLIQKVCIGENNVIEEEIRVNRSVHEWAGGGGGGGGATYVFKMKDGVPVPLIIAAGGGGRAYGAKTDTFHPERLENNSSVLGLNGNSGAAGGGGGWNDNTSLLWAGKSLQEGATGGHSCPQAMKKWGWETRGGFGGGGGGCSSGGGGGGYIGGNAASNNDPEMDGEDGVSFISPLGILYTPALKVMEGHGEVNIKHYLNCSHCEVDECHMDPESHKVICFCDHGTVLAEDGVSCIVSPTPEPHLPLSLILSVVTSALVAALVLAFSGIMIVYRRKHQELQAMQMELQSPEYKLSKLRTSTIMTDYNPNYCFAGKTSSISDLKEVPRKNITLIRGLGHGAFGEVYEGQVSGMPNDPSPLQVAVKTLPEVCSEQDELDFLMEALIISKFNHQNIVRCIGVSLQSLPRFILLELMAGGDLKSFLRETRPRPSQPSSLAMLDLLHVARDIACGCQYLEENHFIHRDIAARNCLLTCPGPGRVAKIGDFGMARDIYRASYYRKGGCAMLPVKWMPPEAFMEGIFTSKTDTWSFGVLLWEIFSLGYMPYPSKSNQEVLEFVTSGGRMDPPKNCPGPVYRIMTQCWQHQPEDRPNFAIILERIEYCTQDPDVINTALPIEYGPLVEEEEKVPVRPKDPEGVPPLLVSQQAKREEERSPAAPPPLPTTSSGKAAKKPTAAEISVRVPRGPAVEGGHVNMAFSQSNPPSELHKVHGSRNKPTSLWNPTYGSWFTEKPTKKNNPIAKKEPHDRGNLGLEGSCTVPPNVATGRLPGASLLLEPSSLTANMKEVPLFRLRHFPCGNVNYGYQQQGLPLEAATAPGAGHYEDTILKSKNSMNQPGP

[23] = Solubility of the compound in phosphate buffer at pH 7.4 b HPLC analysis; assay type: physicochemical
Outline: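 Solubility measured by in-house HPLC method from phosphate buffer at pH 7.4.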

T3 sequence (P53350 whole entry): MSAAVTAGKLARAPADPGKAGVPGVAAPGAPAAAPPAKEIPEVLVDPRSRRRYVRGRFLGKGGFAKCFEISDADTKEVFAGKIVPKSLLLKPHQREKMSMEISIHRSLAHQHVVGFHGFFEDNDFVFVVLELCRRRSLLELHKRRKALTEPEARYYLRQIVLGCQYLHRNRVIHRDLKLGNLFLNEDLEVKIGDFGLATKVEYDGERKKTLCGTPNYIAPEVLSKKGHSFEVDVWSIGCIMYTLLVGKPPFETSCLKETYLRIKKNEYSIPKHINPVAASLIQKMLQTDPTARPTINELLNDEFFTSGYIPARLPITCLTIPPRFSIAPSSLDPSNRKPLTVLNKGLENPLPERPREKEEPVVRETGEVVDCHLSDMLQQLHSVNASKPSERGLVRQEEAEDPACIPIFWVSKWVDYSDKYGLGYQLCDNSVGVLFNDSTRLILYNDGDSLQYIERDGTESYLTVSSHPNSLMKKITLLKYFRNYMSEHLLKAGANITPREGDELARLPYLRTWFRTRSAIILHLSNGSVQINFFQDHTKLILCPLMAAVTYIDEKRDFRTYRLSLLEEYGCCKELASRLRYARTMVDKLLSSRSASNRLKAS
T2 sequence (Q9UM73 19-1620 F1174L limits assumed): as the sequence (Q9UM73 19-1620 limits assumed) above, with F1156L counted along it

| Structure (SMILES) | deltaTm [1] | IC50 [2] | Kd [3] | IC50 [4] | also measured |
| --- | --- | --- | --- | --- | --- |
| CC[C@@H]1C(=O)N(C)c2cnc(Nc3ccc(C4CCN(C)CC4)cc3OC)nc2N1C1CCCC1 | 5.4 K | 290 nM | 80 nM | 9.9 nM |  |
| CCOc1cc(C2CCN(C)CC2)ccc1Nc1ncc2c(n1)N(Cc1cccc(Cl)c1)[C@H](CC)C(=O)N2C | 6.2 K | 210 nM | 130 nM | 540 nM |  |
| CCOc1cc(C2CCN(C)CC2)ccc1Nc1ncc2c(n1)N(Cc1ccccc1Br)[C@H](CC)C(=O)N2C | 2.9 K | 150 nM |  |  |  |
| CCOc1cc(C(=O)NC2CCN(C)CC2)ccc1Nc1ncc2c(n1)N(C1CCCC1)[C@@H](CC)C(=O)N2C | -0.2 K | 3400 nM |  |  | inhibition [5]: 19% |
| CCOc1cc(C2CCN(C)CC2)ccc1Nc1ncc2c(n1)N(Cc1ccccc1)[C@H](CC)C(=O)N2C | 4.7 K | 85 nM | 54 nM | 290 nM | IC50 [6]: 1640 nM; IC50 [7]: 540 nM |
| CCOc1cc(C2CCN(C)CC2)ccc1Nc1ncc2c(n1)N(Cc1cc(C)cs1)[C@H](CC)C(=O)N2C | 7.1 K | 17 nM | 44 nM | 125 nM | Ratio IC50 (Homo sapiens [8]): 7; IC50 [9]: 1500 nM; Kd [10]: 89 nM; Ratio (Homo sapiens [11]): > 10; Activity [12]: 1%; IC50 [6]: 470 nM; Activity [13]: 25%; Activity (Insulin receptor [14]): 25%; Kd [15]: 160 nM; logD [16]: 4.2; logP [17]: 6.1; Papp [18]: 49 ×10⁻⁶ cm/s; Kd [19]: 11 nM; Kd [20]: 23 nM; IC50 [7]: 260 nM; Kd (Insulin receptor [21]): 190 nM; Activity (HeLa): Active; Activity [22]: 7.1%; solubility [23]: 90 µM (≈ 48.1 µg/mL) |
| CC[C@@H]1C(=O)N(C)c2cnc(Nc3ccc(C(=O)NC4CCN(C)CC4)cc3OCC(C)C)nc2N1C1CCCC1 | 7.2 K | 1700 nM | 73 nM |  | inhibition [5]: 43% |
| CCOc1cc(C(=O)NC2CCN(C)CC2)ccc1Nc1ncc2c(n1)N(Cc1cccc(Br)c1)[C@H](CC)C(=O)N2C | 6.7 K | 490 nM | 73 nM | 110 nM |  |
| CCOc1cc(C(=O)NC2CCN(C)CC2)ccc1Nc1ncc2c(n1)N(Cc1ccccc1)[C@H](CC)C(=O)N2C | 4.1 K | 440 nM | 69 nM | 84 nM |  |

The remaining molecules from weak to strong by IC50 [2], led by results:

| deltaTm [1] | IC50 [2] | Kd [3] | IC50 [4] | Structure (SMILES) | also measured |
| --- | --- | --- | --- | --- | --- |
| 5.8 K | 680 nM |  |  | CCOc1cc(C2CCN(C)CC2)ccc1Nc1ncc2c(n1)N(Cc1ccc(Br)cc1)[C@H](CC)C(=O)N2C |  |
| 0.2 K | 520 nM |  |  | CCOc1cc(C(=O)NC2CCN(C)CC2)ccc1Nc1ncc2c(n1)N(C1CCCC1)CC(=O)N2C | inhibition [5]: 32% |
| 6 K | 380 nM | 81 nM | 12 nM | CCOc1cc(C(=O)NC2CCN(C)CC2)ccc1Nc1ncc2c(n1)N(C1CCCC1)[C@H](CC)C(=O)N2C |  |
| 4.8 K | 370 nM | 78 nM | 1800 nM | CCOc1cc(C2CCN(C)CC2)ccc1Nc1ncc2c(n1)N(Cc1cccc(C#N)c1)[C@H](CC)C(=O)N2C |  |
| 4.6 K | 370 nM |  |  | CCOc1cc(C2CCN(C)CC2)ccc1Nc1ncc2c(n1)N(Cc1scnc1C)[C@H](CC)C(=O)N2C |  |
| 5.1 K | 350 nM |  |  | CCOc1cc(C2CCN(C)CC2)ccc1Nc1ncc2c(n1)N(Cc1cccc(OC)c1)[C@H](CC)C(=O)N2C |  |
| 5 K | 290 nM | 120 nM | 540 nM | CCOc1cc(C2CCN(C)CC2)ccc1Nc1ncc2c(n1)N(Cc1cccc(Br)c1)[C@H](CC)C(=O)N2C |  |
| 8.3 K | 220 nM |  |  | CCOc1cc(C2CCN(C)CC2)ccc1Nc1ncc2c(n1)N(Cc1ccc(C)s1)[C@H](CC)C(=O)N2C |  |
| 5.4 K | 63 nM | 63 nM | 68 nM | CCOc1cc(C2CCN(C)CC2)ccc1Nc1ncc2c(n1)N(Cc1sccc1C)[C@H](CC)C(=O)N2C | IC50 [6]: 1020 nM; IC50 [7]: 310 nM |
